Laboratory results as given in ChEMBL document CHEMBL4270489, “Synthesis and in vitro and in vivo antitumour activity study of 11-hydroxyl esterified bergenin/cinnamic acid hybrids” (Eur J Med Chem, 2017).

Experiments:
SGC-7901 = assay: Antiproliferative activity against human SGC7901 cells incubated for 48 to 72 hrs by MTT assay; format: functional, cell-based
Summary of the method: (§1)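 MTT assay. Cells were grown in DMEM with 10% heat-inactivated FBS at 37°C under 5% CO₂. They were seeded at 5000/well in 5% FBS DMEM for 24 h, then given compound in DMSO at 0.1, 1, 10 and 100 µmol/L for 72 h (the table footnote says 48 h). MTT was added for 4 h, formazan was dissolved in DMSO and read at 570 nm. IC₅₀ was from ≥3 independent runs; >100 μM was given if 50% inhibition was not reached.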

PC-3 = assay: Antiproliferative activity against human PC3 cells incubated for 48 to 72 hrs by MTT assay; format: functional, cell-based; summary of the method: as §1
HepG2 [1] = assay: Antiproliferative activity against human HepG2 cells incubated for 48 to 72 hrs by MTT assay; format: functional, cell-based; summary of the method: as §1
A549 = assay: Antiproliferative activity against human A549 cells incubated for 48 to 72 hrs by MTT assay; format: functional, cell-based; summary of the method: as §1
MCF7 = assay: Antiproliferative activity against human MCF7 cells incubated for 48 to 72 hrs by MTT assay; format: functional, cell-based; summary of the method: as §1
HepG2 [2] = assay: Antitumour activity against human HepG2 cells xenografted in Swiss mouse assessed as inhibition of tumor growth at 20 mg/kg, ip dosed every day for 14 days; format: functional; conditions: 336 h, read-out: TGI
Summary of the method: (§2)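 Female Swiss mice (20-22 g) received 3×10⁶ HepG2 cells subcutaneously in the right flank. After 7-21 days they were randomised into groups of 6, including a saline control, and given daily intraperitoneal injections for 14 days. Body weight was recorded daily. Mice were killed on day 14, and tumour wet weight gave the % inhibition. Data are mean ± S.E.M.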

Mus musculus = assay: Toxicity in Swiss mouse xenografted with human HepG2 cells assessed as reduction in body weight at 20 mg/kg, ip dosed every day for 14 days; format: organism-based; conditions: in vivo, 336 h; summary of the method: as §2

For `COc1c(O)cc2c(c1O)[C@@H]1O[C@H](COC(=O)/C=C/c3ccccc3)[C@@H](O)[C@H](O)[C@H]1OC2=O`, the IC50 (SGC-7901) was 9.67 µM, the IC50 (PC-3) was 13.5 µM and the IC50 (HepG2 [1]) was 18.5 µM. It also gave an IC50 (A549) of 56.9 µM and an IC50 (MCF7) of over 100 µM.
Compound `O=c1[nH]cc(F)c(=O)[nH]1` [FLUOROURACIL] has an IC50 (SGC-7901) of 13.2 µM, an inhibition in vivo at 20 mg/kg (HepG2 [2]) of 52.2% and an IC50 (PC-3) of 38.6 µM. The IC50 (HepG2 [1]) was 17.4 µM, the IC50 (A549) was 10.7 µM and the Activity (Mus musculus) was “Toxic”. For the same compound, the IC50 (MCF7) was 7.67 µM.
For `COc1ccc(/C=C/C(=O)OC[C@H]2O[C@H]3c4c(cc(O)c(OC)c4O)C(=O)O[C@@H]3[C@@H](O)[C@@H]2O)cc1`, the IC50 (SGC-7901) was 15.9 µM, the IC50 (PC-3) was over 100 µM and the IC50 (HepG2 [1]) was 29.7 µM. For the same compound, the IC50 (A549) was 26.4 µM and the IC50 (MCF7) was 18.7 µM.
For `COc1cc(/C=C/C(=O)OC[C@H]2O[C@H]3c4c(cc(O)c(OC)c4O)C(=O)O[C@@H]3[C@@H](O)[C@@H]2O)cc(OC)c1OC`, the IC50 (SGC-7901) was 7.53 µM, the IC50 (PC-3) was 12.1 µM and the IC50 (HepG2 [1]) was 6.62 µM. For the same compound, the IC50 (A549) was 5.46 µM and the IC50 (MCF7) was 11.7 µM.
For `COc1c(O)cc2c(c1O)[C@@H]1O[C@H](COC(=O)/C=C/c3ccc(C)c(C)c3)[C@@H](O)[C@H](O)[C@H]1OC2=O`, the IC50 (SGC-7901) was over 100 µM, the IC50 (PC-3) was over 100 µM and the IC50 (HepG2 [1]) was over 100 µM. The IC50 (A549) was over 100 µM and the IC50 (MCF7) was 59.5 µM.
For `COc1c(O)cc2c(c1O)[C@@H]1O[C@H](COC(=O)/C=C/c3ccc(Cl)c(Cl)c3)[C@@H](O)[C@H](O)[C@H]1OC2=O`, the IC50 (SGC-7901) was over 100 µM, the IC50 (PC-3) was over 100 µM and the IC50 (HepG2 [1]) was over 100 µM. The IC50 (A549) was 63.2 µM and the IC50 (MCF7) was over 100 µM.
Compound `COc1c(O)cc2c(c1O)[C@@H]1O[C@H](COC(=O)/C=C/c3ccc(Cl)cc3)[C@@H](O)[C@H](O)[C@H]1OC2=O` has an IC50 (SGC-7901) of over 100 µM, an IC50 (PC-3) of 86.5 µM and an IC50 (HepG2 [1]) of over 100 µM. The IC50 (A549) was over 100 µM and the IC50 (MCF7) was over 100 µM.
`COc1c(O)cc2c(c1O)[C@@H]1O[C@H](COC(=O)/C=C/c3cc(F)cc(F)c3)[C@@H](O)[C@H](O)[C@H]1OC2=O` gave an IC50 (SGC-7901) of over 100 µM, an IC50 (PC-3) of 46.2 µM and an IC50 (HepG2 [1]) of over 100 µM. The IC50 (A549) was 28.4 µM and the IC50 (MCF7) was 72.1 µM.
